# Compound activity deposited in PubChem BioAssay by several laboratories.
# In the library only some 2.2% were active in any assay of this set; here they are far more common.
# HKDC1 inhibitor – HKDC1 hexokinase inhibitors, primary screen, biochemical, fluorescence, uHTS | inhibition, % at 20 µM | Q2TB90 | recombinant HKDC1, G6PDH/diaphorase resazurin coupled fluorescence | 340,000 compounds, 0.16% hits;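 active = inhibition above about 35% when tested at 20 µM, limit read from the data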;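 note: plate controls were DMSO wells with enzyme for no effect and DMSO wells lacking enzyme for full effect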
# Target sequence (Q2TB90 whole entry, looked up): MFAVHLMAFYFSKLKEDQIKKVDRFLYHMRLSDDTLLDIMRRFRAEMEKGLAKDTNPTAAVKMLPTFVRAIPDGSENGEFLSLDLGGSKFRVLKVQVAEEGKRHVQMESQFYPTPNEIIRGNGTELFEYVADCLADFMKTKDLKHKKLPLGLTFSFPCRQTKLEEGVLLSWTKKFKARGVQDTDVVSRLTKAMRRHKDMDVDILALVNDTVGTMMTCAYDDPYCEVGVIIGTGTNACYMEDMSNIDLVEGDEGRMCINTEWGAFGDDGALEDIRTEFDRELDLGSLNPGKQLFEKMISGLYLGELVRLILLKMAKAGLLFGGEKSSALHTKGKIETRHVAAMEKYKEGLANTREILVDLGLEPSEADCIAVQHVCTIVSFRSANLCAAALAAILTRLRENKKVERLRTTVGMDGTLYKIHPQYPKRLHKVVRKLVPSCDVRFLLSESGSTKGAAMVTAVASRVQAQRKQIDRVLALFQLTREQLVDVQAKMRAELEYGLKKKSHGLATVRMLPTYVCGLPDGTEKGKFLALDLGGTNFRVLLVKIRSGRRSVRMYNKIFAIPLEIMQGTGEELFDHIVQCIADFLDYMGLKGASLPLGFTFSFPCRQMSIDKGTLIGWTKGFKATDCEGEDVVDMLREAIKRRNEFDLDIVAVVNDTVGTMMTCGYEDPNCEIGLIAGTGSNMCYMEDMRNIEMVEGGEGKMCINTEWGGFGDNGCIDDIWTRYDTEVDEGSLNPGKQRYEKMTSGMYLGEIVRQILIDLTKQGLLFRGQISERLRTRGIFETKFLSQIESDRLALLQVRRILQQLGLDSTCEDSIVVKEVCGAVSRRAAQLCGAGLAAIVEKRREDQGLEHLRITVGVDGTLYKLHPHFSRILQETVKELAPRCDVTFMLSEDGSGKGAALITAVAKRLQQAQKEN
#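 Material – in-house recombinant HK5 (HKDC1) enzyme · Quantity – HKDC1 at 5 µg/mL · Buffer or medium – pH 8.0 Tris buffer with 10 mM MgCl2 · Reagent – glucose with 1 mM ATP · Dosing – single 20 µM dose · Times – reaction time 90 min, room temperature, protected from light · Technique – resorufin fluorescence at 613 nm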
# PfG6PD inh – PfG6PD enzyme inhibitors, primary screen, biochemical, fluorescence intensity, uHTS; glucose-6-phosphate dehydrogenase-6-phosphogluconolactonase (Plasmodium falciparum 3D7); PfGluPho enzyme, NADPH resazurin-diaphorase fluorescence; inhibition, % at 20 µM; 350,000 compounds, 0.78% hits;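 active = inhibition reaching at least a set limit at 20 µM in the primary screen, cut at about 59% in these data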;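 note: 0% = DMSO wells with substrate and 100% = DMSO wells lacking glucose-6-phosphate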
# ABHD5-PLIN5 inh – ABHD5-PLIN5 interaction inhibitors, primary screen, cell lysate, split luciferase complementation, luminescence; Perilipin-5 (Homo sapiens) + 1-acylglycerol-3-phosphate O-acyltransferase ABHD5 (Homo …; Split G. princeps luciferase complementation, 4 h; inhibition, % at 4 µM; 360,000 compounds, 0.78% hits; AID 602281, 2012;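 active = inhibition above the mean inhibition across every tested compound plus 3 SD, cut at about 22% in these data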;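 note: 0% = DMSO only wells and the 100% control is not disclosed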
# Granule exo inh – LAMP-1 surface exposure blockers, TALL-104 cells – cell-based, flow cytometry, MLPCN library, primary screen | 360,000 compounds, 0.66% hits | AID 651702, 2012 | TALL-104 LAMP-1 surface exposure; cells stimulated with thapsigargin and PMA | inhibition, % at 10 µM;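 active = inhibition above about 55%, limit read from the data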
# Exocytosis CP01 – inhibitors of lytic granule exocytosis, confirmation, TALL-104 cells, flow cytometry, Cherry Pick01. LAMP-1 externalization; stimulated with PMA plus thapsigargin. 1,500 compounds, 11% hits. inhibition, % at 10 µM. AID 651954, 2012. shares compounds with Granule exo inh; in the data active = inhibition above about 60%;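 note: 0% = stimulated vehicle wells and 100% = unstimulated wells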
# * marks the source's active call; other numbers are inactive results; . = not tested or not shown.
SMILES,HKDC1 inhibitor,PfG6PD inh,ABHD5-PLIN5 inh,Granule exo inh,Exocytosis CP01
O=C1OC(c2ccccc2)(c2cc(Br)ccc2O)c2ccccc21 (stereo not given),0,9,-3,103*,99*
O=C(CCC(=O)c1cccs1)NCc1cccc(Cl)c1,-3,-29,-9,8,.
O=C(Nc1cccc(Cl)c1)c1ccc(NCCCN2CCOCC2)c([N+](=O)[O-])c1,-1,16,18,10,.
CCOC(=O)C1=C(C)Nc2nc(SCC)nn2C1c1ccc(OC)cc1 (stereo not given),-4,-18,-2,0,.
CN(C)CCC(=O)c1ccc2c(c1)OCO2,-1,14,7,102*,103*
O=C(CNC(=O)Cc1ccccc1)N=Nc1c(O)[nH]c2ccccc12,-1,4,-7,-9,.
Cc1ccc(-c2nc3c(c(=O)[nH]c(=O)n3Cc3ccccc3)n2C)o1,-2,21,15,98*,-12
CC(=O)Nc1ccc(C(=O)COC(=O)C2CC2C)c(F)c1 (stereo not given),-6,4,2,3,.
CC(OC(=O)CCCSc1nc2ccccc2s1)C(=O)NC(N)=O (stereo not given),-1,0,3,3,.
O=C(Nc1cccc(Cl)c1N1CCCC1)c1ccco1,2,-15,-7,74*,-14
C=CCn1c2ccccc2c2nnc(SCCN3CCCCC3)nc21,0,8,5,18,.
O=C(O/N=C/c1ccc(Br)cc1)c1ccc(F)cc1,-3,-14,-5,-3,.
CCn1c2ccc(C)cc2c2nnc(SCCN3CCCCC3)nc21,-5,18,-2,97*,-3
COc1cccc(C2CC(c3ccc(Cl)cc3Cl)Nc3nc(N)nn32)c1 (stereo not given),0,-4,21,3,.
O=C(N/N=C/c1cc2c(cc1Cl)OCO2)c1ccccn1,-3,-3,1,2,.
Cc1cc(O)c(C(=O)/C=C/c2ccc(Cl)cc2)c(=O)o1,10,-6,2,-10,.
O=C(NCCS(=O)(=O)N1CCCCCC1)c1ccc(F)cc1,-5,5,4,3,.
Nc1c(C(=O)c2ccccc2)sc2nsc(SCCN3CCCC3)c12,6,9,1,64*,-4
CC(=O)N1c2ccccc2C2CCCC[C@H]21 (stereo not given in full),-2,9,-9,-4,.
CC1(OC(=O)C2CCCC2)C(=O)C=C2C=C(c3ccsc3)N(C3CCCCC3)C=C2C1=O (stereo not given),16,42,-13,21,.
CCC1(C)Cc2ccccc2-c2nc(NN)[nH]c(=O)c21 (stereo not given),4,36,-3,0,.
CCOC(=O)C1(Cc2ccccc2)CCN(Cc2cc(OC)c3c(c2)OCO3)CC1,5,10,2,60*,-4
O=CNc1cc(-c2ccsc2)cn2c(-c3ccccc3)cnc12,.,.,5,71*,82*
CCCOC(=O)C1=C(C)NC(=O)NC1c1cc2c(cc1Br)OCO2 (stereo not given),3,-28,-3,-2,.
OCCN1CCN(c2cc(-c3ccc4ccccc4c3)nc3ccnn23)CC1,.,.,1,59*,-12
SMILES,HKDC1 inhibitor,PfG6PD inh,ABHD5-PLIN5 inh,Granule exo inh,Exocytosis CP01
COc1ccc(N(CC(=O)NCc2ccccc2OC)S(=O)(=O)c2ccccc2)cc1,-1,-7,1,75*,-14
Cc1cc(NCCCOC(C)C)n2c(nc3ccccc32)c1C#N,7,15,-5,62*,-14
Cc1cc(NC(=O)c2ccc(-c3ccccc3[N+](=O)[O-])o2)no1,3,10,-3,4,.
COc1ccc(-c2cc(NC=O)c3ncc(-c4cccc(OC)c4)n3c2)cc1,.,.,6,63*,74*
CCOc1ccc(N(CC(=O)NCCc2ccc(C)cc2)S(=O)(=O)c2c(C)noc2C)cc1,-2,13,-2,79*,-3
COC(=O)C1CCN(CCCOc2ccc(CN3CCN(c4ccc([N+](=O)[O-])cc4)CC3)cc2)CC1,-3,-11,2,84*,-10
